From ChEMBL document CHEMBL1150796, “A novel fluorescence intensity screening assay identifies new low-molecular-weight inhibitors of the gp41 coiled-coil domain of human immunodeficiency virus type 1” (Antimicrob Agents Chemother, 2007)
pIC50, pKi: −log10 of the molar value. Square brackets hold non-standard residues; d marks the D form. Peptide text beside a SMILES is read from it. Aib = CC(C)(N)C(=O)O

How the values were obtained:
[1] = Inhibition of HIV1 gp41 by metallopeptide-based fluorescence assay; design: species or system Human immunodeficiency virus 1
Method in brief: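 HR1 coiled-coil metallopeptide receptor [Fe(II)(env2.0)3]2+ (7.2 μM final) was mixed with LY-labelled HR2 probe C18-Aib-LY (1 μM) and 20 μM inhibitor in 25 mM Tris, 25 mM sodium acetate pH 7.0, 0.01% Tween 20, 4% DMSO. Inhibitor displacement relieved quenching; fluorescence was read at ex 425/em 540 nm. Signal was taken as primary/control scan ratio and Ki derived from binding equations.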

[2] = Inhibition of HIV1 gp41 by metallopeptide-based fluorescence assay using dose response study; design: species or system Human immunodeficiency virus 1
Method in brief: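 Competitive dose-response with 7.2 μM Fe(II) HR1 metallopeptide receptor and 1 μM C18-Aib-LY probe across varying inhibitor concentrations. Buffer was pH 7.0 Tris/acetate with 0.01% Tween 20 and 4% DMSO; read at ex 425/em 540 nm, relative to free-probe maximum. Curves were fit to equations 5 and 8 for Ki; three independent experiments, mean ± SD.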

[3] = system: Human immunodeficiency virus 1; experiment: Antiviral activity against HIV1 assessed as inhibition of fusion of gp160 expressing human HeLa cells and CCR5-expressing Tat-long terminal repeat luciferase reporter cells; format: functional, organism-based; conditions: Human immunodeficiency virus 1, HeLa
Method in brief: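 Cell-cell fusion run by a collaborating lab: HeLa effector cells with inducible gp160 expression were mixed with CCR5-expressing Tat-LTR-luciferase reporter cells, and syncytium formation was scored. DMSO in cell culture was capped at 1%.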

[4] = system: Human immunodeficiency virus 1; experiment: Antiviral activity against HIV1 assessed as six-helix bundle formation assay; format: functional
[5] = system: Human immunodeficiency virus 1; experiment: Antiviral activity against HIV1 assessed as syncytium inhibition by cell-cell fusion assay; format: functional, organism-based
Method in brief: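 HIV-1 fusion run as a cell-cell assay: HeLa effector cells with inducible gp160 expression were paired with CCR5-expressing reporter cells carrying Tat-responsive LTR-luciferase, with luciferase as the read-out. DMSO in culture was capped at 1%.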

pKi [1] | pKi [2] | pIC50 [3] | Structure (SMILES) | pIC50 [4] | pIC50 [5]
5.92 | 5.87 | 5.10 | O=C(O)c1ccc(NC(=O)c2cccc(Cc3ccc(F)cc3)c2)c(Cc2cccc([N+](=O)[O-])c2)c1 | – | –
– | – | – | O=C(O[C@@H]1Cc2c(O)cc(O)cc2O[C@@H]1c1cc(O)c(O)c(O)c1)c1cc(O)c(O)c(O)c1 [EPIGALOCATECHIN GALLATE] | 4.70 | –
5.94 | 5.82 | 5.10 | O=C(O)c1ccc(NC(=O)c2cccc(Cc3cccc4cccnc34)c2)c(Cc2cccc(F)c2)c1 | – | –
– | – | – | O=C(O[C@@H]1Cc2c(O)cc(O)cc2O[C@H]1c1cc(O)c(O)c(O)c1)c1cc(O)c(O)c(O)c1 (single isomer, unassigned) [GALLOCATECHIN GALLATE] | – | 5.36

Structure (SMILES) | pKi [1] | pKi [2] | pIC50 [3] | pIC50 [4] | pIC50 [5]
CC[C@H](C)[C@H](NC(=O)[C@H](CC(C)C)NC(=O)[C@H](CO)NC(=O)[C@@H](NC(=O)[C@H](Cc1ccc(O)cc1)NC(=O)[C@H](CC(N)=O)NC(=O)C(C)(C)NC(=O)[C@@H](NC(=O)[C@H](CCC(=O)O)NC(=O)[C@H](CCCNC(=N)N)NC(=O)[C@H](CC(=O)O)NC(=O)[C@H](Cc1c[nH]c2ccccc12)NC(=O)[C@H](CCC(=O)O)NC(=O)C(C)(C)NC(=O)[C@H](Cc1c[nH]c2ccccc12)NC(=O)[C@@H](NC(=O)[C@H](CCSC)NC(C)=O)[C@@H](C)O)[C@@H](C)CC)[C@@H](C)O)C(=O)N[C@@H](CS)C(N)=O (Ac-MTW[Aib]EWDREI[Aib]NYTSLIC-NH2) | 6.22 | 6.10 | – | – | –
